Test results taken from ChEMBL document CHEMBL5370667, “ent-Clavilactone J and Its Quinone Derivative, Meroterpenoids from the Fungus Resupinatus sp” (J Nat Prod, 2023).
Values after ≈ are worked out from the molar mass of the structure shown. Active and inactive are the calls of the source. The calls are words filed in the database; no cut-off is given here.

Experiments:
Wickerhamomyces anomalus = assay: Antifungal activity against Wickerhamomyces anomalus DSM 6766 assessed as growth inhibition; assay type: functional
Bacillus subtilis = assay: Antibacterial activity against Bacillus subtilis DSM 10 assessed as bacterial growth inhibition; assay type: functional
Procedure, shortened: (§1)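 Growth inhibition read as minimum inhibitory concentration (μg/mL) against strains from DSMZ. A positive-control antibiotic was run alongside.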

A549 = assay: Antiproliferative activity against human A549 cells assessed as cell growth inhibition; assay type: functional, cell-based
Procedure, shortened: (§2)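 IC50 (μM) determined against mammalian cell lines from the DSMZ ACC collection (SK-OV-3 without an ACC number), with epothilone B run in parallel as reference.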

[1] = system: Chromobacterium violaceum; assay: Antibacterial activity against Chromobacterium violaceum DSM 30191 assessed as bacterial growth inhibition; assay type: functional
MCF7 = assay: Antiproliferative activity against human MCF7 cells assessed as cell growth inhibition; assay type: functional, cell-based; procedure, shortened: as §2
Escherichia coli = assay: Antibacterial activity against Escherichia coli DSM 1116 assessed as bacterial growth inhibition; assay type: functional
PC-3 = assay: Antiproliferative activity against human PC-3 cells assessed as cell growth inhibition; assay type: functional, cell-based; procedure, shortened: as §2
[2] = Antiproliferative activity against mouse L929 cells assessed as cell growth inhibition; assay type: toxicity, cell-based; procedure, shortened: as §2
Candida albicans = assay: Antifungal activity against Candida albicans DSM 1665 assessed as growth inhibition; assay type: functional
Rhodotorula glutinis = assay: Antifungal activity against Rhodotorula glutinis DSM 10134 assessed as growth inhibition; assay type: functional
KB 3-1 = assay: Antiproliferative activity against human KB-3-1 cells assessed as cell growth inhibition; assay type: functional, cell-based; procedure, shortened: as §2
[3] = system: Schizosaccharomyces pombe; assay: Antifungal activity against Schizosaccharomyces pombe DSM 70572 assessed as growth inhibition; assay type: functional
Staphylococcus aureus = assay: Antibacterial activity against Staphylococcus aureus DSM 346 assessed as bacterial growth inhibition; assay type: functional; procedure, shortened: as §1
Pseudomonas aeruginosa = assay: Antibacterial activity against Pseudomonas aeruginosa DSM 19882 assessed as bacterial growth inhibition; assay type: functional
Acinetobacter baumannii = assay: Antibacterial activity against Acinetobacter baumannii DSM 30008 assessed as bacterial growth inhibition; assay type: functional
[4] = system: Mycolicibacterium smegmatis; assay: Antibacterial activity against Mycolicibacterium smegmatis ATCC 700084 assessed as bacterial growth inhibition; assay type: functional
SK-OV-3 = assay: Antiproliferative activity against human SK-OV-3 cells assessed as cell growth inhibition; assay type: functional, cell-based; procedure, shortened: as §2
A-431 = assay: Antiproliferative activity against human A-431 cells assessed as cell growth inhibition; assay type: functional, cell-based; procedure, shortened: as §2
Mucor hiemalis = assay: Antifungal activity against Mucor hiemalis DSM 2656 assessed as growth inhibition; assay type: functional

| SMILES | inhibition (Wickerhamomyces anomalus) | MIC (Bacillus subtilis) [µg/mL] | IC50 (A549) [µM] | inhibition [1] | IC50 (MCF7) [nM] | inhibition (Escherichia coli) | IC50 (PC-3) [µM] | IC50 [2] [µM] | inhibition (Candida albicans) | inhibition (Rhodotorula glutinis) | IC50 (KB 3-1) [µM] | inhibition [3] | MIC (Staphylococcus aureus) [µg/mL] | inhibition (Pseudomonas aeruginosa) | inhibition (Acinetobacter baumannii) | inhibition [4] | IC50 (SK-OV-3) [µM] | IC50 (A-431) [µM] | inhibition (Mucor hiemalis) | also measured |
| --- | --- | --- | --- | --- | --- | --- | --- | --- | --- | --- | --- | --- | --- | --- | --- | --- | --- | --- | --- | --- |
| C[C@@]12CC3=C(C(=O)C=CC3=O)[C@@H]3OC(=O)[C@@]4(CC[C@@H]1O2)O[C@@H]34 | inactive | 67 (≈ 222 µM) | 57 | inactive | 4200 | inactive | 19 | 6 | inactive | inactive | 22 | inactive | 67 (≈ 222 µM) | inactive | inactive | inactive | 30 | 6.5 | inactive |  |
| C/C(=C\c1csc(C)n1)[C@@H]1C[C@@H]2O[C@]2(C)CCC[C@H](C)[C@H](O)[C@@H](C)C(=O)C(C)(C)[C@@H](O)CC(=O)O1 [PATUPILONE] |  | 8.3 (≈ 16.3 µM) | 5.3e-05 |  | 0.03 |  | 0.00028 | 0.00043 |  |  | 3.4e-05 |  | 0.21 (≈ 0.414 µM) |  |  |  | 0.00018 | 5.1e-05 |  | MIC (Wickerhamomyces anomalus; Hansenula anomala): 8.3 µg/mL (≈ 16.3 µM); MIC [1]: 0.42 µg/mL (≈ 0.827 µM); MIC (Escherichia coli): 1.7 µg/mL (≈ 3.35 µM); MIC (Candida albicans): 8.3 µg/mL (≈ 16.3 µM); MIC (Rhodotorula glutinis): 2.1 µg/mL (≈ 4.14 µM); MIC [3]: 4.2 µg/mL (≈ 8.27 µM); MIC (Pseudomonas aeruginosa): 0.21 µg/mL (≈ 0.414 µM); MIC (Acinetobacter baumannii): 0.26 µg/mL (≈ 0.512 µM); MIC [4]: 1.7 µg/mL (≈ 3.35 µM); MIC (Mucor hiemalis): 4.2 µg/mL (≈ 8.27 µM) |
| C[C@@]12Cc3c(O)ccc(O)c3[C@@H]3OC(=O)[C@@]4(CC[C@@H]1O2)O[C@@H]34 | inactive | 17 (≈ 55.9 µM) | 19 | inactive | 1900 | inactive | 18 | 2.1 | inactive | inactive | 6.7 | inactive |  | inactive | inactive | inactive | 47 | 3.5 | inactive |  |
